# hERG protect – shields human hERG channel from block by proarrhythmic agents; Q12809; CHO-hERG, FluxOR thallium flux, dofetilide IC70 present; activation (rescue from dofetilide block), less the hit threshold, % at 10 µM; 310,000 compounds, 0.51% hits;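 active means activation above the mean of controls blocked by dofetilide plus 5 SD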;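 further: thallium influx through hERG after potassium depolarization seen as dye fluorescence rise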
# Target sequence (Q12809 whole entry, looked up): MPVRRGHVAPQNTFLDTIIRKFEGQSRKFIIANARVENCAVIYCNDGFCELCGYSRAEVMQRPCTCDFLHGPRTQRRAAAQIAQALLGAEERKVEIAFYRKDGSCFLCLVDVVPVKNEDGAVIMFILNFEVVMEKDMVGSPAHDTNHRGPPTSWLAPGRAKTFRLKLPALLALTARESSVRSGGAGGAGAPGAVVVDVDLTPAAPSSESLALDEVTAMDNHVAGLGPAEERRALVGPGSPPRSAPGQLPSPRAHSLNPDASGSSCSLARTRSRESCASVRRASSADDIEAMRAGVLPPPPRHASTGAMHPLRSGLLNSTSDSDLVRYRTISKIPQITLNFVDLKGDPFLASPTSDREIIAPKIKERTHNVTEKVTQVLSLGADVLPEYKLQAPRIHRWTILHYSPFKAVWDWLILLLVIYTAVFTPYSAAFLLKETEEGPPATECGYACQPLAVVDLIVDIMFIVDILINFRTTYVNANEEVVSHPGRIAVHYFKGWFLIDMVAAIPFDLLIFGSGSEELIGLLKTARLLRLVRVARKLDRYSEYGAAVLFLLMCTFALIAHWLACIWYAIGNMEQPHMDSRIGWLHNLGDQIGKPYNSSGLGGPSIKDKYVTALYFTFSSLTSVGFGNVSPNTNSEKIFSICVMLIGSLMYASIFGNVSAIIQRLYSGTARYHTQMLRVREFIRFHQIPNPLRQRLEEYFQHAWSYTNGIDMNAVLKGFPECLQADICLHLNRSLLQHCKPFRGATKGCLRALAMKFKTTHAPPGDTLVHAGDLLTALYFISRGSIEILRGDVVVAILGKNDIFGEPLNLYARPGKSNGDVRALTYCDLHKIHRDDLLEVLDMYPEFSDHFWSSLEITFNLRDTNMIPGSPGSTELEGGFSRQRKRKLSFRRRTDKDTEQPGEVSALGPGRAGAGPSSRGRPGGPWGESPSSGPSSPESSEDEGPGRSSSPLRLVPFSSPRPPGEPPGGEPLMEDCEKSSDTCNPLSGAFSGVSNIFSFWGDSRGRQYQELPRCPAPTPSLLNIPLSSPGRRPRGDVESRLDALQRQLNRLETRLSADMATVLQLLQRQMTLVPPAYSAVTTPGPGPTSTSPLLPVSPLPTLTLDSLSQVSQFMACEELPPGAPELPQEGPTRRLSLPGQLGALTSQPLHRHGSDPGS
# KCNQ1 act – human KCNQ1 channel potentiation or activation; P51787; CHO-K1 KCNQ1, thallium flux FluxOR fluorescence; active compounds read high; B-score at 10 µM; 310,000 compounds, 0.35% hits; AID 2648;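 active means fluorescence ratio B-score, a plate-corrected score, at least three library SD, with initial intensity B-score within 5 SD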
#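 assay system = KCNQ1-transfected CHO-K1 cells | medium = assay buffer with matched DMSO | probe or stimulus = depolarizing K+/Tl+ stimulus, K2SO4 and Tl2SO4 each 12.5 mM in 5x stock | dosing = single dose | incubation = dye 90 min, compound 20 min, room temperature | detection = kinetic FluxOR fluorescence, 10 s baseline plus 110 s post-stimulus | evaluation = ratio B score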
# KCC2 mod – modulators of human KCC2 chloride dependent transport; KCC2 cells, thallium flux FluoZin-2 fluorescence; B-score of Tl+ flux slope (higher = more flux/activation; lower = inhibition) at 10 µM; 190,000 compounds, 2.2% hits; AID 1456;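 active means thallium flux slope and its plate-corrected score both differing from the plate sample mean at a set confidence after two filtering rounds, in either direction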;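 further: slope of fluorescence scaled to starting intensity during 10 to 20 s after thallium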
# KCNQ1 inh – inhibitors of human KCNQ1 potassium channel | P51787 | CHO-K1 KCNQ1, FluxOR thallium flux fluorescence; active compounds read high | B-score at 10 µM | 310,000 compounds, 1.3% hits;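 active means compounds whose thallium flux B-score, printed positive for inhibition, exceeds three library SD while starting fluorescence stays within three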;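 further: channel opened by potassium depolarization with thallium stimulus after 20 min compound exposure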
# KCNK3 block – human KCNK3 channel inhibition, primary screen; CHO-KCNK3 thallium flux, FluxOR fluorescence; active compounds read low; 340,000 compounds, 0.84% hits; B-score at 10 µM; O14649;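 active means B-score under library mean minus 4 SD, starting fluorescence ratio at most library mean plus 5 SD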;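 further: more negative B-score means stronger inhibition of thallium flux through KCNK3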
# KCNK9 inh – human KCNK9 channel inhibition; B-score at 10 µM; AID 488922; 310,000 compounds, 1.2% hits; HEK293 KCNK9, FluxOR thallium flux fluorescence; active compounds read low; Q9NPC2;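 active means ratio B-score over 3 SD below the library mean, with starting fluorescence within 5 SD of its mean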;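 further: negative B-score means less thallium flux so channel inhibition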
# Numbers stand for hits; n = inactive; x = no result shown. Shown are actives, neighbours in structure and some others; about 4.1% of the full set was active somewhere.
SMILES,hERG protect,KCNQ1 act,KCC2 mod,KCNQ1 inh,KCNK3 block,KCNK9 inh
CCOC(CNC(=O)C(=O)Nc1cc2c3c(c1)CCC(=O)N3CCC2)OCC,n,n,x,n,n,n
CCOC(=O)N1CCN(C(=O)COC(=O)c2cc(Cl)c(O)c(Cl)c2)CC1,8.1,n,n,n,n,n
Cc1ccc(Oc2c(F)c(F)nc(N3CCCC3)c2F)cc1,n,n,n,n,n,n
O=C(Nc1cccc([N+](=O)[O-])c1)c1ccc2ccccc2c1O,n,n,n,6,n,n
Cc1c(OC(C)C(=O)NCCCn2ccnc2)ccc2c3c(c(=O)oc12)CCC3 (stereo not given),n,n,x,n,n,n
CC(=O)c1cccc(NC(=O)CSc2nnc(C(C)N(C)C)n2Cc2ccccc2)c1 (stereo not given),n,n,x,n,n,n
Cc1sc2nc(SCC(=O)NCCO)n(C)c(=O)c2c1C,n,n,x,n,n,n
O=C(c1cc(C2CC2)nn1-c1ccccc1)N1CCN(S(=O)(=O)c2c(F)cccc2F)CC1,x,x,x,x,n,x
COC(=O)[C@H](C)NC(=O)Nc1cc(Cl)ccc1C,n,13,x,n,n,n
CC(Sc1nnc2ccccn12)C(=O)Nc1ccc(Cl)cn1 (stereo not given),n,n,x,n,n,n
COc1ccc(Br)cc1/C=N/N1CCN(Cc2ccccc2Cl)CC1,n,n,x,8,n,n
CSCCC(NC(=O)c1ccc([N+](=O)[O-])cc1Cl)C(=O)OCC(=O)C12CC3CC(CC(C3)C1)C2 (stereo not given),38.8,n,n,n,n,n
O=C(O)CCCCCNC(=O)c1ccccc1Br,5.4,n,n,n,n,n
CCCN(CC(=O)Nc1ccccc1C)C(=O)CCCNC(=O)c1ccc(Cl)cc1,x,x,x,x,n,x
CCOC(=O)c1c(C)[nH]c(C(=O)CN(C)CC(=O)Nc2ccccc2Cl)c1C,x,x,x,x,-11,x
CSc1nc(-c2ccc(C)cc2)[nH]c1S(=O)(=O)c1ccccc1,n,n,n,n,n,n
CCCCOc1ccc(-c2c(C#N)c(N)[nH]c(=S)c2C#N)cc1,8.4,n,n,n,n,n
O=C(C[C@H]1C/C=C\CC[C@@H](Cc2ccc(F)cc2)C(=O)OC[C@H]2CCCN2C1=O)NCCO,x,x,x,x,n,x
CCC(C(=O)NCCCN(CC)Cc1ccccc1)n1nc(C)c2sc3ccccc3c2c1=O (stereo not given),n,n,x,n,n,n
O=C(NCC1CC1)c1cc(-c2ccccc2)nn1CC1CC(c2cccc([N+](=O)[O-])c2)=NO1 (stereo not given),n,n,x,n,n,-8.3
Cc1ccnc(NC(=O)c2ccc(Cl)c(S(=O)(=O)N3CCCC3)c2)c1,n,n,x,n,n,n
CCC(C)CNC(=O)c1cccc(OC2CCN(CC(C)(C)C)CC2)c1 (stereo not given),n,n,x,n,n,n
CCn1c(CN2CCN(C(c3ccccc3)c3ccccc3)CC2)nc2c1c(=O)n(C)c(=O)n2C,n,n,x,n,n,n
CCC(=O)OCCNc1cc(Sc2nc3ccccc3s2)c2nonc2c1[N+](=O)[O-],n,n,n,6,n,n
COc1ccc(N2CCN(S(=O)(=O)c3ccc(OC)cc3)CC2)cc1,n,n,n,n,n,n
SMILES,hERG protect,KCNQ1 act,KCC2 mod,KCNQ1 inh,KCNK3 block,KCNK9 inh
CSc1ccccc1NC(=O)C1=CC(c2cccs2)=NS(=O)(=O)N1C,n,n,x,n,n,n
Cc1ccc(C(=O)Nc2ncc([N+](=O)[O-])s2)cc1,n,n,x,6,n,n
CCc1cc2c(CN3CCN(Cc4ccccc4)CC3)cc(=O)oc2cc1O,n,n,x,n,n,n
COc1ccc(-c2cn3c(C)c(C(=O)N4CCN(c5ccccc5F)CC4)sc3n2)cc1,n,n,x,n,n,n
Cc1cccc(CSc2nc3ccccc3c(=O)n2C)c1,x,x,x,x,-9.3,x
CCCN(C(=O)c1cn(-c2ccccc2)nc1-c1ccc(OC)cc1)C1CCS(=O)(=O)C1 (stereo not given),n,8,x,n,n,n
O=C(O)CSCC(=O)N(Cc1ccccc1)c1nc(-c2ccccc2)c(-c2ccccc2)s1,n,n,x,8,n,n
Cc1cs/c(=N\N=C\c2cccc([N+](=O)[O-])c2)n1Cc1ccco1,n,n,n,n,n,n
Cc1ccc(C(C)NC(=O)c2cccs2)cc1C (stereo not given),5.2,n,x,n,n,n
O=C(Nc1ccc(Cl)cc1)N1CCC(c2nc(-c3cccs3)no2)CC1,n,n,x,6,n,n
COc1ccccc1N1CCN(C(=O)C2CC=CCC2C(=O)O)CC1 (stereo not given),n,n,-3.57,n,n,n
O=C(NC(=S)N1CCN(c2ccccc2)CC1)c1ccccc1,10.3,20,x,n,n,n
CCOC(=O)c1n[nH]n2c1nc(=O)c1ccccc12,n,n,x,n,n,n
Cc1[nH]c2ccccc2c1C(=O)C(=O)N1CCCc2ccccc21,n,n,n,n,n,n
Clc1cnc(N/N=C/c2cccs2)c(Cl)c1,n,n,n,6,n,n
CC(=O)N1N=C(c2cccc(Cl)c2)OC1c1ccc(C(C)C)cc1 (stereo not given),n,n,n,6,n,n
CC(C)C1Nc2ccc(S(N)(=O)=O)cc2C2C=CCC21 (stereo not given),n,n,n,n,n,n
C=CCc1ccc(OCCCCN2CC(C)OC(C)C2)c(OC)c1 (stereo not given),4.9,n,x,n,n,n
CC(NC(=O)COC(=O)/C(=C/c1cccs1)c1cccs1)c1ccccc1 (stereo not given),n,n,n,n,n,-6.77
CCOC(=O)c1c(NC(=O)CSc2nnc(C)c(=O)[nH]2)sc2c1CCCC2,n,n,x,n,n,n
NC(N)=NC(=O)c1nc(Cl)c(N2CCCCCC2)nc1N,x,x,x,x,-9.8,x
S=c1[nH]nc(COc2ccccc2)n1/N=C/c1ccc(Cl)c(Cl)c1,n,n,x,n,n,n
N#CC1=C(N)SC(N)=C(C#N)C1c1cccc(Oc2ccccc2)c1,n,n,n,8,n,n
O=C(NN1C(=O)C2C3c4ccccc4C(c4ccccc43)[C@@H]2C1=O)c1ccccc1 (stereo not given in full),n,n,n,n,n,n
COC(=O)N1C(=O)[C@@](Cc2ccccc2)(c2ccccc2)N1C(=O)OC,5.4,n,x,n,n,n
O=C(OCC#CCSc1nc2ccccc2o1)c1ccco1,n,n,n,n,n,n
COc1ccccc1NC(=S)N1CCN(c2cccc(C)c2C)CC1,n,n,x,n,n,n
Cc1cccc(C(=O)CC(=O)c2cc(Cl)ccc2O)c1,8.8,n,x,n,n,n
COc1ccc(N/C(C)=C/C(=O)c2ccccc2)cc1,n,n,n,n,n,n

# Compound activity: PubChem, several laboratories
